In ChEMBL document CHEMBL5058577, “EUbOPEN Chemogenomics Library 2 (Multiplex)” (2022):

Tested on: U2OS
Assay: Multiplex assay against U2OS
Assay type: toxicity, cell-based
Conditions: human
Outline: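 Cells stained live at seeding with Hoechst33342, BioTracker Green Microtubule Cytoskeleton Dye, MitoTracker Red and Annexin V Alexa Fluor 680 were imaged on a CQ1 microscope at 37°C and 5% CO2 after compound addition. Their classification by CellPathfinder machine-learning gating ran from Hoechst high-intensity objects versus normal cells, to healthy, pyknosed or fragmented nuclei among normal cells, to mitotic or apoptotic among pyknosed cells. Tubulin, mitochondrial-mass and membrane-permeability phenotypes are per cents of healthy-nucleus cells.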

[1] = 12 h, 1 µM, compound concentration 1 uM, replicate 1
[2] = 12 h, 1 µM, compound concentration 1 uM, replicate 2
[3] = 12 h, 10 µM, compound concentration 10 uM, replicate 1
[4] = 12 h, 10 µM, compound concentration 10 uM, replicate 2
[5] = 24 h, 1 µM, compound concentration 1 uM, replicate 1
[6] = 24 h, 1 µM, compound concentration 1 uM, replicate 2
[7] = 24 h, 10 µM, compound concentration 10 uM, replicate 1
[8] = 24 h, 10 µM, compound concentration 10 uM, replicate 2
[9] = 48 h, 1 µM, compound concentration 1 uM, replicate 1
[10] = 48 h, 1 µM, compound concentration 1 uM, replicate 2
[11] = 48 h, 10 µM, compound concentration 10 uM, replicate 1
[12] = 48 h, 10 µM, compound concentration 10 uM, replicate 2

N[C@@]1(C(=O)O)CO[C@H]2[C@H](C(=O)O)[C@H]21 [LY-379268]
Population Apoptotic (%) [1]: 85% | Population Fragmented Nuclei (%) [1]: 20% | Population Healthy Nuclei (%) [1]: 76% | Population Hoechst High Intensity Objects (%) [1]: 0% | Population Membrane Permeable-Phenotype (%) [1]: 2% | Population Mitochondria Different-Phenotype (%) [1]: 1% | Population Mitotic Cells (%) [1]: 14% | Population Normal (%) [1]: 99% | Population Pyknosed Nuclei (%) [1]: 3% | Population Tubulin-Different-Phenotype (%) [1]: 1% | Total Cell Count [1]: 211 | Population Apoptotic (%) [2]: 100% | Population Fragmented Nuclei (%) [2]: 17% | Population Healthy Nuclei (%) [2]: 79% | Population Membrane Permeable-Phenotype (%) [2]: 8% | Population Mitochondria Different-Phenotype (%) [2]: 2% | Population Mitotic Cells (%) [2]: 0% | Population Pyknosed Nuclei (%) [2]: 2% | Population Tubulin-Different-Phenotype (%) [2]: 3% | Total Cell Count [2]: 108 | Population Apoptotic (%) [3]: 63% | Population Fragmented Nuclei (%) [3]: 30% | Population Healthy Nuclei (%) [3]: 61% | Population Hoechst High Intensity Objects (%) [3]: 0% | Population Membrane Permeable-Phenotype (%) [3]: 8% | Population Mitochondria Different-Phenotype (%) [3]: 2% | Population Mitotic Cells (%) [3]: 36% | Population Normal (%) [3]: 99% | Population Pyknosed Nuclei (%) [3]: 7% | Population Tubulin-Different-Phenotype (%) [3]: 3% | Total Cell Count [3]: 264 | Population Apoptotic (%) [4]: 80% | Population Fragmented Nuclei (%) [4]: 19% | Population Healthy Nuclei (%) [4]: 77% | Population Hoechst High Intensity Objects (%) [4]: 1% | Population Membrane Permeable-Phenotype (%) [4]: 4% | Population Mitochondria Different-Phenotype (%) [4]: 1% | Population Mitotic Cells (%) [4]: 20% | Population Normal (%) [4]: 98% | Population Pyknosed Nuclei (%) [4]: 3% | Population Tubulin-Different-Phenotype (%) [4]: 1% | Total Cell Count [4]: 143 | Population Apoptotic (%) [5]: 88% | Population Fragmented Nuclei (%) [5]: 20% | Population Healthy Nuclei (%) [5]: 71% | Population Hoechst High Intensity Objects (%) [5]: 1% | Population Membrane Permeable-Phenotype (%) [5]: 1% | Population Mitochondria Different-Phenotype (%) [5]: 1% | Population Mitotic Cells (%) [5]: 11% | Population Normal (%) [5]: 98% | Population Pyknosed Nuclei (%) [5]: 7% | Population Tubulin-Different-Phenotype (%) [5]: 1% | Total Cell Count [5]: 245 | Population Apoptotic (%) [6]: 100% | Population Fragmented Nuclei (%) [6]: 11% | Population Healthy Nuclei (%) [6]: 79% | Population Hoechst High Intensity Objects (%) [6]: 0% | Population Membrane Permeable-Phenotype (%) [6]: 12% | Population Mitochondria Different-Phenotype (%) [6]: 2% | Population Mitotic Cells (%) [6]: 0% | Population Normal (%) [6]: 100% | Population Pyknosed Nuclei (%) [6]: 9% | Population Tubulin-Different-Phenotype (%) [6]: 6% | Total Cell Count [6]: 133 | Population Apoptotic (%) [7]: 81% | Population Fragmented Nuclei (%) [7]: 25% | Population Healthy Nuclei (%) [7]: 66% | Population Hoechst High Intensity Objects (%) [7]: 1% | Population Membrane Permeable-Phenotype (%) [7]: 8% | Population Mitochondria Different-Phenotype (%) [7]: 1% | Population Mitotic Cells (%) [7]: 18% | Population Normal (%) [7]: 98% | Population Pyknosed Nuclei (%) [7]: 7% | Population Tubulin-Different-Phenotype (%) [7]: 2% | Total Cell Count [7]: 284 | Population Apoptotic (%) [8]: 90% | Population Fragmented Nuclei (%) [8]: 16% | Population Healthy Nuclei (%) [8]: 77% | Population Membrane Permeable-Phenotype (%) [8]: 4% | Population Mitochondria Different-Phenotype (%) [8]: 4% | Population Mitotic Cells (%) [8]: 10% | Population Pyknosed Nuclei (%) [8]: 6% | Population Tubulin-Different-Phenotype (%) [8]: 4% | Total Cell Count [8]: 165 | Population Apoptotic (%) [9]: 92% | Population Fragmented Nuclei (%) [9]: 13% | Population Healthy Nuclei (%) [9]: 79% | Population Hoechst High Intensity Objects (%) [9]: 1% | Population Membrane Permeable-Phenotype (%) [9]: 3% | Population Mitochondria Different-Phenotype (%) [9]: 2% | Population Mitotic Cells (%) [9]: 7% | Population Normal (%) [9]: 98% | Population Pyknosed Nuclei (%) [9]: 7% | Population Tubulin-Different-Phenotype (%) [9]: 3% | Total Cell Count [9]: 348 | Population Apoptotic (%) [10]: 100% | Population Fragmented Nuclei (%) [10]: 15% | Population Healthy Nuclei (%) [10]: 72% | Population Hoechst High Intensity Objects (%) [10]: 2% | Population Membrane Permeable-Phenotype (%) [10]: 11% | Population Mitochondria Different-Phenotype (%) [10]: 5% | Population Mitotic Cells (%) [10]: 0% | Population Normal (%) [10]: 97% | Population Pyknosed Nuclei (%) [10]: 12% | Population Tubulin-Different-Phenotype (%) [10]: 5% | Total Cell Count [10]: 178 | Population Apoptotic (%) [11]: 92% | Population Fragmented Nuclei (%) [11]: 24% | Population Healthy Nuclei (%) [11]: 68% | Population Hoechst High Intensity Objects (%) [11]: 2% | Population Membrane Permeable-Phenotype (%) [11]: 9% | Population Mitochondria Different-Phenotype (%) [11]: 2% | Population Mitotic Cells (%) [11]: 7% | Population Normal (%) [11]: 97% | Population Pyknosed Nuclei (%) [11]: 7% | Population Tubulin-Different-Phenotype (%) [11]: 3% | Total Cell Count [11]: 383 | Population Apoptotic (%) [12]: 90% | Population Fragmented Nuclei (%) [12]: 11% | Population Healthy Nuclei (%) [12]: 83% | Population Membrane Permeable-Phenotype (%) [12]: 3% | Population Mitotic Cells (%) [12]: 9% | Population Pyknosed Nuclei (%) [12]: 4% | Total Cell Count [12]: 228
